System: Fibroblast
Assay: Multiplex assay against human fibroblast
Type: toxicity, cell-based
Summary of the method: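 Tubulin, mitochondrial-mass and membrane-permeability phenotypes are per cents of healthy-nucleus cells. Cells were gated by CellPathfinder machine learning into Hoechst high-intensity objects or normal cells, normal cells into healthy, pyknosed or fragmented nuclei, and pyknosed cells into mitotic or apoptotic. Before that, live cells stained at seeding with Hoechst33342, BioTracker Green Microtubule Cytoskeleton Dye, MitoTracker Red and Annexin V Alexa Fluor 680 were imaged on a CQ1 microscope at 37°C and 5% CO2 after compound addition.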

[1] = 12 h, 1 µM, compound concentration 1 uM, replicate 1
[2] = 12 h, 1 µM, compound concentration 1 uM, replicate 2
[3] = 12 h, 10 µM, compound concentration 10 uM, replicate 1
[4] = 12 h, 10 µM, compound concentration 10 uM, replicate 2
[5] = 24 h, 1 µM, compound concentration 1 uM, replicate 1
[6] = 24 h, 1 µM, compound concentration 1 uM, replicate 2
[7] = 24 h, 10 µM, compound concentration 10 uM, replicate 1
[8] = 24 h, 10 µM, compound concentration 10 uM, replicate 2

`CN1CCN(C(=O)C(C)(C)c2ccc(C(=O)Nc3cn4cc(-c5cc(C(C)(C)C)cc(C(C)(C)C)c5)ccc4n3)cc2)CC1` [T3-CLK-N] was tested, and the “Population Apoptotic (%)” value [1] was 84%, the “Population Fragmented Nuclei (%)” value [1] was 34% and the “Population Healthy Nuclei (%)” value [1] was 52%. The “Population Hoechst High Intensity Objects (%)” value [1] was 19%, the “Population Membrane Permeable-Phenotype (%)” value [1] was 8% and the “Population Mitochondria Different-Phenotype (%)” value [1] was 1%. The “Population Mitotic Cells (%)” value [1] was 16%, the “Population Normal (%)” value [1] was 80% and the “Population Pyknosed Nuclei (%)” value [1] was 13%. For the same compound, the “Population Tubulin-Different-Phenotype (%)” value [1] was 3%, the “Total Cell Count” value [1] was 237 and the “Population Apoptotic (%)” value [2] was 42%. The “Population Fragmented Nuclei (%)” value [2] was 44%, the “Population Healthy Nuclei (%)” value [2] was 44% and the “Population Hoechst High Intensity Objects (%)” value [2] was 26%. For the same compound, the “Population Membrane Permeable-Phenotype (%)” value [2] was 14%, the “Population Mitochondria Different-Phenotype (%)” value [2] was 11% and the “Population Mitotic Cells (%)” value [2] was 57%. The “Population Normal (%)” value [2] was 73%, the “Population Pyknosed Nuclei (%)” value [2] was 11% and the “Population Tubulin-Different-Phenotype (%)” value [2] was 22%. For the same compound, the “Total Cell Count” value [2] was 83, the “Population Apoptotic (%)” value [3] was 78% and the “Population Fragmented Nuclei (%)” value [3] was 39%. The “Population Healthy Nuclei (%)” value [3] was 45%, the “Population Hoechst High Intensity Objects (%)” value [3] was 16% and the “Population Membrane Permeable-Phenotype (%)” value [3] was 23%. The “Population Mitochondria Different-Phenotype (%)” value [3] was 1%, the “Population Mitotic Cells (%)” value [3] was 21% and the “Population Normal (%)” value [3] was 83%. For the same compound, the “Population Pyknosed Nuclei (%)” value [3] was 14%, the “Population Tubulin-Different-Phenotype (%)” value [3] was 21% and the “Total Cell Count” value [3] was 260. For the same compound, the “Population Apoptotic (%)” value [4] was 50%, the “Population Fragmented Nuclei (%)” value [4] was 40% and the “Population Healthy Nuclei (%)” value [4] was 30%. For the same compound, the “Population Hoechst High Intensity Objects (%)” value [4] was 39%, the “Population Membrane Permeable-Phenotype (%)” value [4] was 30% and the “Population Mitochondria Different-Phenotype (%)” value [4] was 23%. For the same compound, the “Population Mitotic Cells (%)” value [4] was 50%, the “Population Normal (%)” value [4] was 60% and the “Population Pyknosed Nuclei (%)” value [4] was 28%. The “Population Tubulin-Different-Phenotype (%)” value [4] was 23%, the “Total Cell Count” value [4] was 69 and the “Population Apoptotic (%)” value [5] was 73%. For the same compound, the “Population Fragmented Nuclei (%)” value [5] was 31%, the “Population Healthy Nuclei (%)” value [5] was 51% and the “Population Hoechst High Intensity Objects (%)” value [5] was 16%. The “Population Membrane Permeable-Phenotype (%)” value [5] was 9%, the “Population Mitochondria Different-Phenotype (%)” value [5] was 2% and the “Population Mitotic Cells (%)” value [5] was 26%. For the same compound, the “Population Normal (%)” value [5] was 83%, the “Population Pyknosed Nuclei (%)” value [5] was 16% and the “Population Tubulin-Different-Phenotype (%)” value [5] was 6%. The “Total Cell Count” value [5] was 243, the “Population Apoptotic (%)” value [6] was 40% and the “Population Fragmented Nuclei (%)” value [6] was 42%. The “Population Healthy Nuclei (%)” value [6] was 48%, the “Population Hoechst High Intensity Objects (%)” value [6] was 28% and the “Population Membrane Permeable-Phenotype (%)” value [6] was 11%. The “Population Mitochondria Different-Phenotype (%)” value [6] was 11%, the “Population Mitotic Cells (%)” value [6] was 60% and the “Population Normal (%)” value [6] was 71%. The “Population Pyknosed Nuclei (%)” value [6] was 8%, the “Population Tubulin-Different-Phenotype (%)” value [6] was 11% and the “Total Cell Count” value [6] was 78. The “Population Apoptotic (%)” value [7] was 82%, the “Population Fragmented Nuclei (%)” value [7] was 32% and the “Population Healthy Nuclei (%)” value [7] was 54%. The “Population Hoechst High Intensity Objects (%)” value [7] was 10%, the “Population Membrane Permeable-Phenotype (%)” value [7] was 22% and the “Population Mitochondria Different-Phenotype (%)” value [7] was 5%. For the same compound, the “Population Mitotic Cells (%)” value [7] was 17%, the “Population Normal (%)” value [7] was 89% and the “Population Tubulin-Different-Phenotype (%)” value [7] was 30%. For the same compound, the “Total Cell Count” value [7] was 245, the “Population Apoptotic (%)” value [8] was 33% and the “Population Fragmented Nuclei (%)” value [8] was 55%. The “Population Healthy Nuclei (%)” value [8] was 30%, the “Population Hoechst High Intensity Objects (%)” value [8] was 38% and the “Population Membrane Permeable-Phenotype (%)” value [8] was 38%. For the same compound, the “Population Mitochondria Different-Phenotype (%)” value [8] was 15%, the “Population Mitotic Cells (%)” value [8] was 66% and the “Population Normal (%)” value [8] was 61%. For the same compound, the “Population Pyknosed Nuclei (%)” value [8] was 13%, the “Population Tubulin-Different-Phenotype (%)” value [8] was 23% and the “Total Cell Count” value [8] was 70.
